Source: ChEMBL document CHEMBL1154721, “Synthesis, antitumor activity and molecular docking study of novel sulfonamide-Schiff's bases, thiazolidinones, benzothiazinones and their C-nucleoside derivatives” (Eur J Med Chem, 2010)
≈ marks a conversion by molar mass, not a printed value.

Test system: MCF7
Assay: Cytotoxicity against human MCF7 cells after 48 hrs by SRB assay
Assay type: functional, cell-based
Procedure, shortened: (§1)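 Cells were seeded and left 24 h to attach before dosing, then exposed to test compound at […], in triplicate wells per dose. Incubation was 48 h at 37 °C under 5% CO2. Cells were then fixed, washed and stained with sulforhodamine B, excess dye was removed with acetic acid, bound dye was recovered in Tris-EDTA buffer, and colour intensity was read on an ELISA reader.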
With `O=c1[nH]cc(F)c(=O)[nH]1` [FLUOROURACIL] the IC50 was 0.67 µg/mL (≈ 5.15 µM).

Test system: HeLa
Assay: Cytotoxicity against human HeLa cells after 48 hrs by SRB assay
Assay type: functional, cell-based
Procedure, shortened: as §1
With `O=c1[nH]cc(F)c(=O)[nH]1` [FLUOROURACIL] the IC50 was 1.01 µg/mL (≈ 7.76 µM).

Molecular target: not listed separately
Assay: Inhibition of PTK
Work on `COc1ccc(C2Sc3ccccc3C(=O)N2c2ccc(S(=O)(=O)Nc3ccccn3)cc2)c(O)c1` (stereo unspecified) yielded a Ki of 4720 nM.
Work on `O=C1c2ccccc2SC(c2c[nH]c3ccccc23)N1c1ccc(S(=O)(=O)Nc2ccccn2)cc1` (stereo unspecified) yielded a Ki of 553 nM.
`COc1ccc(C2SCC(=O)N2c2ccc(S(=O)(=O)Nc3ccccn3)cc2)cc1` (stereo unspecified) gave a Ki of 705 nM.
With `COc1ccc(C2Sc3ccccc3C(=O)N2c2ccc(S(=O)(=O)Nc3ccccn3)cc2)cc1OC` (stereo unspecified) the Ki was 2510 nM.
Work on `COc1cc(/C=N/c2ccc(S(=O)(=O)Nc3ccccn3)cc2)cc(OC)c1OC` yielded a Ki of 526 nM.
`COc1ccc(/C=N/c2ccc(S(=O)(=O)Nc3ccccn3)cc2)c(O)c1` gave a Ki of 258 nM.
In the case of `COc1cc(C2SCC(=O)N2c2ccc(S(=O)(=O)Nc3ccccn3)cc2)cc(OC)c1OC` (stereo unspecified), the Ki is reported as 5320 nM.
Work on `COc1cc(C2Sc3ccccc3C(=O)N2c2ccc(S(=O)(=O)Nc3ccccn3)cc2)cc(OC)c1OC` (stereo unspecified) yielded a Ki of 48700 nM.
Work on `O=S(=O)(Nc1ccccn1)c1ccc(/N=C/[C@H](O)[C@H](O)[C@@H](O)[C@@H](O)CO)cc1` yielded a Ki of 331 nM.
Work on `COc1ccc(C2SCC(=O)N2c2ccc(S(=O)(=O)Nc3ccccn3)cc2)c(O)c1` (stereo unspecified) yielded a Ki of 15400 nM.
Work on `O=C1CSC([C@H](O)[C@H](O)[C@@H](O)[C@@H](O)CO)N1c1ccc(S(=O)(=O)Nc2ccccn2)cc1` (stereo partly specified) yielded a Ki of 2350 nM.
In the case of `COc1ccc(/C=N/c2ccc(S(=O)(=O)Nc3ccccn3)cc2)cc1OC`, the Ki is reported as 258 nM.
Compound `COc1ccc(C2SCC(=O)N2c2ccc(S(=O)(=O)Nc3ccccn3)cc2)cc1OC` (stereo unspecified) has a Ki of 1050 nM.
Compound `Nc1ccc(S(=O)(=O)Nc2ccccn2)cc1` [SULFAPYRIDINE] has a Ki of 3590 nM.
